Experimental data taken from the RNAGym collection of RNA variant scans (doi:10.1126/science.aae0568).
Variants at the floor of the assay were thinned out.

B1: tRNA (parent)
chain: GUUCCGUUGGCGUAAUGGUAACGCGUCUCCCUCCUAAGGAGAAGACUGCGGGUUCGAGUCCCGUACGGAACG

Variants of: B1
Test: yeast fitness relative to wild type (ratio to wild type); higher = fitter; tRNA-Arg(CCU), competitive growth, 37 C, YPD
Summary of the method: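 Gene amplicons from the start population and from each of six end populations were read by 100-nucleotide paired-end sequencing. Those end populations came from pooled Saccharomyces cerevisiae strains carrying tRNA-Arg(CCU) gene variants at the native locus, competed in YPD at 37°C for 24 hours. Fitness relative to wild type was worked out from changes in genotype frequencies. Genotypes needed ≥ 100 starting reads, and estimates < 0.5 were set to 0.5.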

Variant	yeast fitness
GUUCCGUUGGCGUAAUGGUAACGCGUCACCCUCCUAAGGAGAAGACUGUGGGUUGGAGUCCCGUACGGAACG [U28A C49U C55G]	≤ 0.5
GUUCCGUUGGCGUAAUGGUAACGCGUCUCCCUCCUAGGGAGGAGACUGCGGGUUCGAGUCCCGUACGGAACG [A37G A42G]	0.838
GUUCCGUUGGCGUAAUGGUAACGCCUCUCCCUCCUAAGGAGAAGACUGCGGGUUCGAGUCCCCUACGGAACG [G25C G63C]	0.716
GUUCCGUUGGCGUAAUGGUAACGCGUCUCCCUCGUAAGGAGAAGAAUGCGGGUUCGAGUCCCGUACGGAACG [C34G C46A]	0.615
GUUCCGUUGGCGUAAUGGUAACGCGUCUCACUCCUAAGGAGAAGACUGCGGCUUCGAGUCCCGUACGGCACG [C30A G52C A69C]	≤ 0.5
GUUCCGUUGGCGUAAUCGUAACGCGUCUCCCUCCUAAGGAGAUGACUGCGGGUUCGAGUCCUGUACGGAACG [G17C A43U C62U]	0.632
GUUCCGUUGGCGUAAUGGUAACGCGUCUCCCUCCUAAGGAGAAGACUGCGGGUGCGAGUCCCGUUCGGAACG [U54G A65U]	≤ 0.5
GUUCCGUUGGCGGAAUGGUUACGCGUCUCCCUCCUAAGGAGAAGACUGCGGGUUCGAGUCCCGUACGGAACG [U13G A20U]	1.03
GUUCCGUUGGAGUAUUGGUAACGCGUCUCACUCCUAAGGAGCAGACUGCGGGUUCGAGUCCCGUACGGAACG [C11A A15U C30A A42C]	≤ 0.5
GUUCCGUUGGCGUAAUGGUAACGCGUCUCCCUCCUAAGGUGAAGACUGCGGGUUACAGUCCCGUACGGAACG [A40U C55A G56C]	≤ 0.5
GUUCCGUUGGCGUAAUGGUAAUGCGUCUCCCUCUUAAGGAGAAGACUGCGGGUUUGAGUCCCGUACGGAACG [C22U C34U C55U]	0.586
GUUCCGUUGGCGUAAUGGUAACGCGUCUCCCUCCUAAGGAGAAGAAUGCGGGUUCGAGUCGCGUACGGAUCG [C46A C61G A70U]	0.525
GUUACGUUGGCGUAAUGGUAACGCGUCUCUCUCCUAAGGAGAAGACUGCGGGUUCGAGUCCCGUACGGAACG [C4A C30U]	0.756
GUUCCAUUGGCGUAAUGGUAACGCGUCUCCCUCCUAAGGAGAAGAGUGCGACUUCGAGUCCGGUAUGGAACG [G6A C46G G51A G52C C62G C66U]	≤ 0.5
GUUCGGUUGGCGUAAUGGUAACGCGUCUCCCUCCUAAGGAGAAGACUGCGGGAUCGAGUCCCGUACGGAACG [C5G U53A]	0.658
GUUCCGUUGGCGUAAUGGUAAAGAGCCUCCCUCCCAAGGAGAAGACUGCGGGUUCGAGUCCCGUACGGAACG [C22A C24A U26C U35C]	≤ 0.5
GUUCCGUUGGCGUAAUCGUAACGCGUCUCCCUCCUAAGGAGAAGACUGCGGGUUCGAGUCCCAUACGGAACG [G17C G63A]	0.674
GUUCCGAUGGCGUAAUGGUCACGCGUCCCCCUCCUAAGGAGAAGACUGCGGGUUCGACUCCCGUACGGAACG [U7A A20C U28C G58C]	0.647
GUUCCGUUGGCGUAACGGUAACGCGUCUCCCUCCUAAGGUGAAGACUGCGGGUUCGCGUCCCGUACGGAACG [U16C A40U A57C]	≤ 0.5

Variant	yeast fitness
GUUGCGUUGGCGUAAUGGUAACGCGUCUCGCUGCUAAGGAGAAGACUGCGGGUUCGAGUCCCGUAUGGAACG [C4G C30G C33G C66U]	≤ 0.5
GUUCCGUUGGCGUAACGGUAACGCGUCUCCCUUCUAAGGAGAAGACUGCGGGUUCGAAUCCCGUACGGAACG [U16C C33U G58A]	≤ 0.5
GUUUCGUUAGCGUAAUGGUAAGGCGUCUCCCUCCUAAGGAGUAGACUGCGGGUUCGAGUCCCGAACAGAACG [C4U G9A C22G A42U U64A G67A]	0.58
GUUCCGUUGGCGUAAUGGUAACGCGUCUCCCUCCUAAGGAGAAGACUGCGGGUUCGAGUCCCAUACGGAGCG [G63A A70G]	0.804
GUGCCGUUGGCGUCAUGGUAACGCGUCUCCCUCCUAAGGAGUACACUGCGGGUUCGAGUCCCGUACGGAACG [U3G A14C A42U G44C]	0.578
GUUCCGUUGGCGUAAUGGUAGUGCGUCUCCCUCCUAAGGAGAAGACUGCGGGUUCGAGUACCGUACGGAACG [A21G C22U C60A]	≤ 0.5
GUUCCGUUGGCGUGAUGGUAACGCGUCUCCCUCCUAGGGAGAAGACUGCGGGUUGGAGUCCCGUACGGAACG [A14G A37G C55G]	≤ 0.5
GUUCCGUUGGCGUAAUGGUAACGCGUUUCCCUCCUAAGGGGAAGACUGCGGGUUUAAGUCCCGGACGGUACG [C27U A40G C55U G56A U64G A69U]	≤ 0.5
GUUCCGUUGGCGUGAUGGUCACGCGUCUCCCUCCUAAGGAGAAGACUGCGGGUUCGAGUCCCGUAUGGAACG [A14G A20C C66U]	0.665
GUUCCGUUGGCGUAAUGGUAAGGCGUCUCUCUCUUAAGGAGAGGACUGCGGGUUCGAGUCCCGUACGGAACG [C22G C30U C34U A43G]	≤ 0.5
GUUCCGUUGGCGUACUGGUAACGCGUCUCCCUCCUAAGGAGAAAACUGCGGGUUCGAGUCCCGUACAGAACG [A15C G44A G67A]	≤ 0.5
GUUCCGUUGGCGUAAUGGUAACGCGUCACCCUCCUCAGGAGAAGGCUGCGGGUUCGAGUCCCGUACGGAACG [U28A A36C A45G]	≤ 0.5
GUUCCGCUGGCGUAAUGGUAACGCGUCUCCCUCCUAAGGAACAGACUGCCGGUUCGAGUCCGGUACGGAACG [U7C G41A A42C G50C C62G]	≤ 0.5
GUUGCGUUGGCGUAAUGGUAACGCGUAUCCCUCCUGAGGAGAAGACUGCGGGUUCGAGUCCCGUACGGAACG [C4G C27A A36G]	0.534
GCUCCGUUGGGGUAAUGGUAACGAGUCUCCCUCCUAAGGAGAAGACUGCGGGUUCGAGUCCCGUACGGAACG [U2C C11G C24A]	0.665
GUUCCCUUGGCGUAAUGGUAACGCGUCUCCCUCCUAAGGAGAAGAAUGCGGGUUCGAGUCCCAUACGGAACG [G6C C46A G63A]	0.689
GUUCCGUUGGCGUAAUGGUAACGCGACUCCCUCUUAAGGAGAAGACUGGGGGUUCGAGUCCCGUAAGGAACG [U26A C34U C49G C66A]	≤ 0.5
GUUCCGUUGGCGUAAUGGUAACGCGUCUCCUUUCUACGGAGAAGACUGCGGGUUUGAGUCCCGUACGGAACG [C31U C33U A37C C55U]	≤ 0.5
